Results on two compounds are retold here after ChEMBL document CHEMBL6115053, “Optimization and Characterization of N-Acetamide Indoles as Antimalarials That Target PfATP4” (J Med Chem, 2025).

In data set [1] the test system is Plasmodium falciparum. The experiment in a line: Antiplasmodial activity against Plasmodium falciparum 3D7 harboring Plasmodium falciparum ATP4 […] mutant by SYBR green staining based flow cytometry analysis. It counts as functional, organism-based.
Data set [2] concerns HepG2. Briefly: Cytotoxicity against human HepG2 cells assessed as inhibition of cell growth incubated for 48 hrs by celltiterglo assay. The settings on record: hepg2, 48 h. Format: toxicity, cell-based.
A short description of data set [3]: Metabolic stability in rat hepatocyte […] assessed as intrinsic clearance measured per 10^6 cells. Format: ADME, cell-based. The settings on record: hepatocytes.
Data set [4] deals with Plasmodium falciparum. Briefly: Antiplasmodial activity against W454-resistant population 1 Plasmodium falciparum 3D7 harboring Plasmodium falciparum ATP4 L928F mutant by LDH assay. Format: functional, organism-based.
Data set [5] deals with Plasmodium falciparum. The experiment in a line: Antiplasmodial activity against Plasmodium falciparum Dd2-B2 assessed as parasite clearance at 3 times IC90 incubated for 5 days. Format: functional, organism-based. The settings on record: time 5.0 day.
Data set [6] deals with Plasmodium falciparum. Briefly: Antiplasmodial activity against asexual blood stage Plasmodium falciparum Dd2-B2 assessed as parasite recrudescence by measuring minimum inoculum of resistance measured for 40 days by flow cytometry. The settings on record: time 40 day. Format: functional.
For data set [7], the system named is Plasmodium falciparum. The experiment in a line: Antiplasmodial activity against Plasmodium falciparum 3D7 infected in human […] cells incubated for 72 hrs. The settings on record: 3D7, 72 h. Format: functional, organism-based.
The subject of data set [8] is Plasmodium falciparum. Briefly: Antimalarial activity against Plasmodium falciparum NF54 infected assessed as inhibition of female gamete formation incubated for 48 hrs by automated bright field microscopic analysis. Format: functional, organism-based. The settings on record: NF54, 48 h.
For data set [9], the system named is Plasmodium falciparum. Briefly: Antiplasmodial activity against multidrug-resistant Plasmodium falciparum Dd2 harboring plasmodium falciparum ATP4 I398F/P990R/D1247Y mutant by SYBR green staining based analysis. Format: functional, organism-based.
In data set [10] the test system is Plasmodium falciparum. Briefly: Antiplasmodial activity against Plasmodium falciparum Dd2-B2 assessed as reduction in recrudescence measured for 42 days by flow cytometry. Format: functional, organism-based. The settings on record: time 42.0 day.
Data set [11] deals with Plasmodium falciparum. The experiment in a line: Antiplasmodial activity against W454-resistant population 2 Plasmodium falciparum 3D7 harboring Plasmodium falciparum ATP4 L928F mutant by LDH assay. Format: functional, organism-based.
The test system of data set [12] is Plasmodium falciparum. Briefly: Antiplasmodial activity against multidrug-resistant Plasmodium falciparum Dd2 harboring plasmodium falciparum ATP4 G358S mutant by SYBR green staining based analysis. Format: functional, organism-based.
Data set [13] concerns Plasmodium falciparum. The experiment in a line: Antiplasmodial activity against N-(2,6-difluorophenyl)-2-(6-(5-methyl-1,3,4-oxadiazol-2-yl)-1H-indol-1-yl)acetamide-resistant Plasmodium falciparum Dd2 harbouring ATP4 genome with 2.8 fold CNV by SYBR green staining based analysis. It counts as functional, organism-based.
Data set [14] concerns Plasmodium falciparum. The experiment in a line: Antiplasmodial activity against N-(2,6-difluorophenyl)-2-(6-(5-methyl-1,3,4-oxadiazol-2-yl)-1H-indol-1-yl)acetamide-resistant Plasmodium falciparum Dd2 harboring plasmodium falciparum ATP4 F156L mutant by SYBR green staining based analysis. Format: functional, organism-based.
Data set [15] in a line: Lipophilicity, logD of compound at pH 7.4 by shake-flask method. It counts as physicochemical. The settings on record: buffer.
The nature of data set [16]: Metabolic stability in human liver microsome assessed as intrinsic clearance. The settings on record: microsomes. Format: ADME.
The subject of data set [17] is Plasmodium falciparum. The experiment in a line: Antiplasmodial activity against Plasmodium falciparum Dd2-B2. Format: functional, organism-based.
Data set [18] relates to Plasmodium falciparum. The experiment in a line: Antiplasmodial activity against N-(2,6-difluorophenyl)-2-(6-(5-methyl-1,3,4-oxadiazol-2-yl)-1H-indol-1-yl)acetamide-resistant Plasmodium falciparum Dd2 harboring plasmodium falciparum ATP4 D425E mutant by SYBR green staining based analysis. It counts as functional, organism-based.
Data set [19] can be described thus: Aqueous solubility in PBS buffer at pH 7.4. It counts as physicochemical.
Data set [20] deals with Plasmodium falciparum. Briefly: Antiplasmodial activity against Plasmodium falciparum 3D7 infected in RBC assessed as reduction in parasite growth measured for 8 hrs by Giemsa-staining based microscopic analysis. It counts as functional, organism-based. The essentials: (§1)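 Giemsa-stained thin smears were read at 8 h and the percentages of extracellular and intracellular parasites counted, compared with untreated parasites at 0 h.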

For data set [21], the system named is Plasmodium falciparum. The experiment in a line: Antiplasmodial activity against Plasmodium falciparum Dd2-B2 assessed as parasite clearance at 3 times IC90 incubated for 42 days by flow cytometry analysis. It counts as functional, organism-based. The settings on record: time 42.0 day.
The nature of data set [22]: Metabolic stability in mouse liver microsome assessed as intrinsic clearance. Format: ADME. The settings on record: microsomes.
Data set [23] deals with Plasmodium falciparum. The experiment in a line: Antiplasmodial activity against Plasmodium falciparum 3D7 infected in RBC assessed as reduction in extracellular parasite growth at 0.03 uM measured for 8 hrs by Giemsa-staining based microscopic analysis. Details: scale not given: the % may be the effect or the level left. Format: functional. The essentials:
as §1

The subject of data set [24] is Plasmodium falciparum. The experiment in a line: Antimalarial activity against Plasmodium falciparum NF54 infected assessed as inhibition of male gamete formation incubated for 48 hrs by automated bright field microscopic analysis. It counts as functional, organism-based. The settings on record: NF54, 48 h.
For data set [25], the system named is Plasmodium falciparum. The experiment in a line: Antiplasmodial activity against asexual Plasmodium falciparum 3D7 infected in human […] cells assessed as reduction in parasite growth measured for 72 hrs by LDH assay. It counts as functional, organism-based. The settings on record: 3D7, 72 h.
The subject of data set [26] is Plasmodium falciparum. Briefly: Antiplasmodial activity against W454-resistant population 3 Plasmodium falciparum 3D7 harboring Plasmodium falciparum ATP4 L928F mutant by LDH assay. It counts as functional, organism-based.
In data set [27] the test system is Plasmodium falciparum. Briefly: Antiplasmodial activity against multidrug-resistant Plasmodium falciparum Dd2 harboring plasmodium falciparum ATP4 I398F/P990R/D1247Y mutant. It counts as functional, organism-based.
For data set [28], the system named is Plasmodium falciparum. Briefly: Antiplasmodial activity against N-(2,6-difluorophenyl)-2-(6-(5-methyl-1,3,4-oxadiazol-2-yl)-1H-indol-1-yl)acetamide-resistant Plasmodium falciparum Dd2 harbouring ATP4 genome with 2.8 fold CNV. Format: functional, organism-based.
For data set [29], the system named is Plasmodium falciparum. Briefly: Antiplasmodial activity against N-(2,6-difluorophenyl)-2-(6-(5-methyl-1,3,4-oxadiazol-2-yl)-1H-indol-1-yl)acetamide-resistant Plasmodium falciparum Dd2 harboring plasmodium falciparum ATP4 D425E mutant. Format: functional, organism-based.
The subject of data set [30] is Plasmodium falciparum. The experiment in a line: Antiplasmodial activity against multidrug-resistant Plasmodium falciparum Dd2 harboring plasmodium falciparum ATP4 G358S mutant. It counts as functional, organism-based.
Data set [31] has as its system Plasmodium falciparum. Briefly: Antiplasmodial activity against N-(2,6-difluorophenyl)-2-(6-(5-methyl-1,3,4-oxadiazol-2-yl)-1H-indol-1-yl)acetamide-resistant Plasmodium falciparum Dd2 harboring plasmodium falciparum ATP4 F156L mutant. It counts as functional, organism-based.
Data set [32] relates to Plasmodium falciparum. The experiment in a line: Antiplasmodial activity against Plasmodium falciparum 3D7. It counts as functional, organism-based.

≈ marks a conversion by molar mass, not a printed value. Calls of active or inactive are those of the source. The rule behind the calls is not given here.

With `COc1cc(NC(=O)Cn2ccc3cc(F)c(-c4cnn(C)c4)cc32)cc(OC)c1OC`, the result in [1], in [5], in data set [10], in [20] and in data set [21] was Active. Moreover, the CC50 in data set [2] is greater than 40 µM. Also, the “intrinsic clearance (CLint)” value in data set [3] stood at 1.9 uL/min/10^6 cells; in data set [16], 69 µL/min/mg; in data set [22] it was 90 µL/min/mg. In addition, the EC50 in data set [4] was 0.047 µM; in [7] it was 0.004 µM; in data set [8], 0.18 µM; in data set [9], 0.01 µM; in data set [11], 0.044 µM; in data set [12] it was 0.042 µM. Besides, the EC50 was 0.023 µM in data set [13]; 0.04 µM in data set [14]; 0.019 µM in data set [18]; 0.19 µM in data set [24]; 0.007 µM in [25]; 0.044 µM in data set [26]. In addition, the log10MIR in [6] is 8.7. For the same compound, in data set [15], the logD is 3.2. Besides, the half-maximal inhibitory concentration (IC50) in data set [17] stood at 0.0173 µM. Also, in [19], the solubility (kinetic) was found to be 2.7 µM (≈ 1.18 µg/mL). For the same compound, the Activity in data set [23] is reported as roughly 24%.

In the case of `Cc1nnc(-c2ccc3ccn(CC(=O)Nc4ccc(F)cc4F)c3c2)o1`, the EC50 is 0.142 µM in data set [27]; 0.03 µM in [28]; 0.03 µM in data set [29]; 0.028 µM in [30]; 0.025 µM in data set [31]; 0.016 µM in [32]. Also, the EC50 in data set [25] is 4.25 µM. The CC50 in data set [2] is greater than 40 µM.
